Assay results taken from publication PMC2692831 (Chemistry & biology, 2009).

What was measured:
[1] = system: brain and liver proteomes; experiment: CC-ABPP of in vivo protein targets of alkyne analogues; conditions: 10 mg/kg, i.p., 2 hr, FAAH(+/+) and (-/-) mice
Summary of the method: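 Alkyne-tagged test compound given i.p. at 10 mg/kg to FAAH(+/+) and FAAH(-/-) mice; vehicle-treated mice of both genotypes served as controls. After 2 hr, mice were sacrificed and brain and liver proteomes collected. Proteomes were conjugated to a rhodamine-azide tag under click-chemistry conditions and resolved by gel with in-gel fluorescence scanning. FAAH was assigned as the 60 kDa band missing in FAAH(-/-) mice.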

[2] = system: brain and liver levels of AEA, PEA, OEA, 2-AG; experiment: Tissue levels of FAAH substrates; assay type: in vivo, mice
[3] = molecular target: T1, human FAAH-2 (Homo sapiens, UniProt Q6GMR7); experiment: Inhibition of FAAH-2; assay type: biochemical
T1 sequence (Q6GMR7 1-532): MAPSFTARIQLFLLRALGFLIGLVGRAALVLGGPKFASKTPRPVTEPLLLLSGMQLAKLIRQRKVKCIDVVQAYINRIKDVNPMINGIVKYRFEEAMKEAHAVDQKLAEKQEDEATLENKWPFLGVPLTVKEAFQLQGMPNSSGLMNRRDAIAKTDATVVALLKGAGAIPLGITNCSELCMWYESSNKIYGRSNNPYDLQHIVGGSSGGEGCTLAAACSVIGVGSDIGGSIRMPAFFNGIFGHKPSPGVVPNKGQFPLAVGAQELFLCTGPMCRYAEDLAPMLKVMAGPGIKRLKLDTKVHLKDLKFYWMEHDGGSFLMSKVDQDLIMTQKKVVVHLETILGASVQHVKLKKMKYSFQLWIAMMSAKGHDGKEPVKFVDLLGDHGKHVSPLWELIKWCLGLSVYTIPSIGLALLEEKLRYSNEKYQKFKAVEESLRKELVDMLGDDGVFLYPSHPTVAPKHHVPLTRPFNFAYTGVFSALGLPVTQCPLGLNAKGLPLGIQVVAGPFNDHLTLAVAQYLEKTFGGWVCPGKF

[4] = system: FAAH activity and NAEs in brain, blood leukocytes/plasma, liver; experiment: FAAH activity and NAE levels in tissues and blood of treated rats; assay type: in vivo, rat; conditions: 4 hr
[5] = molecular target: T2, FAAH (Homo sapiens, UniProt O00519); experiment: FAAH inhibition kinetics, enzyme-coupled assay with oleamide as substrate; assay type: biochemical
T2 sequence (O00519 1-579): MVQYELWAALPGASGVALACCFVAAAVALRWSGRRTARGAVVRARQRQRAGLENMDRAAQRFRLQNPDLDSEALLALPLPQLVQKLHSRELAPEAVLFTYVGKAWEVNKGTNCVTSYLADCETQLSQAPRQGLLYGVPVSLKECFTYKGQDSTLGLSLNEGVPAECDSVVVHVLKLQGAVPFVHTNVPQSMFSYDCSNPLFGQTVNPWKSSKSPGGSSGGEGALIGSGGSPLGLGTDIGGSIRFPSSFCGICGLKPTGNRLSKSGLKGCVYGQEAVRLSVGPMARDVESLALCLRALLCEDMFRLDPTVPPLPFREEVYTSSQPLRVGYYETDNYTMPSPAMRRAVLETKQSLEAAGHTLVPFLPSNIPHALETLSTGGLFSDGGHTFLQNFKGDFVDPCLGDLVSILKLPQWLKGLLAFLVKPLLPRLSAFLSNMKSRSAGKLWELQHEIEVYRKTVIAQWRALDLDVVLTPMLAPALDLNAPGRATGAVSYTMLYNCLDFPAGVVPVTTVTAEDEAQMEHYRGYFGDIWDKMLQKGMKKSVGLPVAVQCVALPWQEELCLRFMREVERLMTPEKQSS

[6] = molecular target: T3, FAAH in the brain (Mus musculus, UniProt O08914); experiment: Competitive ABPP with FP-rhodamine, brain of treated mice; assay type: in vivo; conditions: for inactivation of FAAH in the brain: time course 1 to 24 hrs
T3 sequence (O08914 1-579): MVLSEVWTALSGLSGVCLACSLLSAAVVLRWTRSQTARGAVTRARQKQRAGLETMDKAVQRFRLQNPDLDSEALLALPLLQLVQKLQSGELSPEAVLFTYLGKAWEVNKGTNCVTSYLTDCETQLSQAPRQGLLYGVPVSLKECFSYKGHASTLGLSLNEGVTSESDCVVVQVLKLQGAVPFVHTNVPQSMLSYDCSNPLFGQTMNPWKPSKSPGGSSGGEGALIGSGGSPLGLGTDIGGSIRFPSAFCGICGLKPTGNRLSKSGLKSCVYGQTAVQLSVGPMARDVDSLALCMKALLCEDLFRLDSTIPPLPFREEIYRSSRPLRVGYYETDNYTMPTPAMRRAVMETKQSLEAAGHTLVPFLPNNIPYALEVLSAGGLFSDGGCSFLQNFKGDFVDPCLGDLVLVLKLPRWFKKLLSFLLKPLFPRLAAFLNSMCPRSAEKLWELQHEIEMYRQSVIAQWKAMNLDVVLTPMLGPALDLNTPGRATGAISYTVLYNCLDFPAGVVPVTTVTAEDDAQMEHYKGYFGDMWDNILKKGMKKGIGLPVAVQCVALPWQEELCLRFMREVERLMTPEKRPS

[7] = molecular target: T4, h/rFAAH ('humanized' rat-FAAH) (Rattus norvegicus, UniProt P97612, A377T/F194Y/I491V/L192F/S435N/V495M); experiment: Inhibitor potency; assay type: biochemical; conditions: read-out: kinact/Ki h/rFAAH
T4 sequence (P97612 30-579 L192F/F194Y/A377T/S435N/I491V/V495M limits assumed): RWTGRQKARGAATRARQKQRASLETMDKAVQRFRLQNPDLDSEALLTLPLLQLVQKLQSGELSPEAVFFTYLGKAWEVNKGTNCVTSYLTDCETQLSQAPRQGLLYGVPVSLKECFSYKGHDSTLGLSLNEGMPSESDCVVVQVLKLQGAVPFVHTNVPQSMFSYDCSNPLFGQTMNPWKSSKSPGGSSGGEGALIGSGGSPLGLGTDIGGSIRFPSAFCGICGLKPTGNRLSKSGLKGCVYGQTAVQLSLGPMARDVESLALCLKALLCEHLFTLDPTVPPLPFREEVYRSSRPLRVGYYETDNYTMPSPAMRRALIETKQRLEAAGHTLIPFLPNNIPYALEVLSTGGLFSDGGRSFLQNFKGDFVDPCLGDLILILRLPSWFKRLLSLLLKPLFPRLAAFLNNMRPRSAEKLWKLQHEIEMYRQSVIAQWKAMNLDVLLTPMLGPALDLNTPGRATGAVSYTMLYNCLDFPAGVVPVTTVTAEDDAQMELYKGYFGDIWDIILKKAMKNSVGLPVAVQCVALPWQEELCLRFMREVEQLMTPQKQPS
Summary of the method: (§1)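 Purified recombinant FAAH (human, rat, or humanized rat h/rFAAH) in an enzyme-coupled assay with oleamide as substrate. FAAH hydrolysis releases ammonia, which is coupled to stoichiometric NAD+ formation, read continuously. NAD+ production is linear over 40 min without inhibitor. Test compound is added from a DMSO stock. kinact and Ki are derived from progress curves and saturation plots fitted to a covalent inactivation model.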

[8] = molecular target: T2, FAAH; experiment: Inhibitor potency; assay type: biochemical; conditions: read-out: kinact/Ki hFAAH
Summary of the method: as §1

[9] = system: CFA model of inflammatory pain; experiment: CFA model of inflammatory pain, mechanical allodynia; assay type: in vivo, rat; conditions: for effect on mechanical allodynia in rats not treated with PF-3845: SR141716 10 mg/kg, SR144528 30 mg/kg, i.p.
Summary of the method: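 Male Sprague-Dawley rats (200–250 g) received 0.15 ml CFA into the left hind paw plantar surface. On day 5, mechanical paw withdrawal thresholds were taken with von Frey hairs by the Dixon up-down method. Test compound was then given orally (1–30 mg/kg) in 5% N,N-dimethylacetamide/95% (40% 2-hydroxypropyl-β-cyclodextrin in water), and thresholds were re-measured 4 hr post-dose. Naproxen (10 mg/kg p.o.) served as reference. n=8/group; ANOVA, unpaired t-tests.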

[10] = molecular target: T5, rFAAH (Rattus norvegicus, UniProt P97612); experiment: Inhibitor potency; assay type: biochemical; conditions: read-out: kinact/Ki rFAAH
T5 sequence (P97612 1-579): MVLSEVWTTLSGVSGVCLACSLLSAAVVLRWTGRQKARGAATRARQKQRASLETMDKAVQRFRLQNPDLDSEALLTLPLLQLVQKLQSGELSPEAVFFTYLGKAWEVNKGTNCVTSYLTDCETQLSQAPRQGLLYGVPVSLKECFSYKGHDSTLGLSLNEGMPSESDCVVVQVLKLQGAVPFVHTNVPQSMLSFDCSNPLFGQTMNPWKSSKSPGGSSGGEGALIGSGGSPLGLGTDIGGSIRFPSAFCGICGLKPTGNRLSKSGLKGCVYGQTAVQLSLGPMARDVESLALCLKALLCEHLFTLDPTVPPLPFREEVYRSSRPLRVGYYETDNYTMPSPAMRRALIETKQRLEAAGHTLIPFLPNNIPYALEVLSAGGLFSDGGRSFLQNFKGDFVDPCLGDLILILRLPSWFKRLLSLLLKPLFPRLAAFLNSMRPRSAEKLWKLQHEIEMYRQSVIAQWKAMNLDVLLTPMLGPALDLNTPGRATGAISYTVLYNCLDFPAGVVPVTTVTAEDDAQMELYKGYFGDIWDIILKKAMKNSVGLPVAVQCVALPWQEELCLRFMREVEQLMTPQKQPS
Summary of the method: as §1

[11] = system: liver serine hydrolases (carboxylesterases); experiment: Competitive ABPP with FP-rhodamine, liver of treated mice; assay type: in vivo; conditions: 10 mg/kg, i.p., 2 hr

C#CCCCCCCCCCNC(=O)Oc1cccc(-c2cccc(C(N)=O)c2)c1 [JP104]
proteins labeled in brain (CC-ABPP) ([1]; brain): selectively reacted with a single protein in mouse brain
proteins labeled in liver (CC-ABPP) ([1]; liver): labeling a number of proteins that were found in both FAAH(+/+) and (-/-) mice

O=C(Nc1cccnc1)N1CCC(Cc2cccc(Oc3ccc(C(F)(F)F)cn3)c2)CC1 [PF-3845]
levels of 2-AG in brain or liver ([2]; 10 mg/kg, i.p., mice): did not show changes
elevations in brain levels of AEA (and other NAEs PEA, OEA) ([2]; 10 mg/kg, i.p., mice, brain): > 10 fold
time NAE elevations maintained at maximal levels (up to) ([2]; 10 mg/kg, i.p., mice, brain): 7 to 12 h
time of peak elevation in NAEs ([2]; 10 mg/kg, i.p., mice, brain): ~3 h
AEA, PEA, OEA levels at 24 hrs post-treatment ([2]; 10 mg/kg, i.p., mice, brain, 24 hrs): significant elevations
AEA, PEA and OEA levels in liver tissue ([2]; 10 mg/kg, i.p., mice, liver): significant elevations
endocannabinoid (AEA or 2-AG) levels in FAAH(-/-) mice ([2]; FAAH(-/-) mice): did not alter
duration of high AEA elevations ([2]; mice): at least 7 hrs
IC50 [3]: > 10 µM
blockade of FAAH activity at 1 mg/kg ([4]; 1 mg/kg p.o.): near-complete blockade of FAAH activity
elevations in AEA at 1 mg/kg ([4]; 1 mg/kg p.o.): close to maximal elevations in AEA
increase of OEA and PEA in brain ([4]; p.o., brain): ~10 fold
maximal elevation of AEA in brain and plasma ([4]; p.o., brain and plasma): ~10 fold
increase of OEA and PEA in plasma ([4]; p.o., plasma): ~3 fold
kinact [5]: 0.0033 ± 0.0002 s⁻¹
kinact/KI [5]: 14300 M⁻¹ s⁻¹
improvement in potency ([5]; PF-3845 versus PF-750 (structure comparison)): ~20 fold
fold higher kinact/Ki value for FAAH ([5]; compared to PF-750 or URB597): 10-20 fold
inhibition of other FP-reactive serine hydrolases in brain ([6]; 10 mg/kg, i.p., mice): none of the other FP-reactive serine hydrolases in this tissue were inhibited
inactivation of FAAH in the brain ([6]; 10 mg/kg, i.p., mice): rapid and complete inactivation of FAAH in the brain
inhibition at 10 mg/kg ([6]; mouse, ip, read-out: brain FAAH inhibited at 24 hr): > 75%
kinact/KI [7]: 13300 M⁻¹ s⁻¹
kinact/KI [8]: 12600 M⁻¹ s⁻¹
efficacy in CFA model at 1 mg/kg ([9]; 1 mg/kg p.o., 4 hr): efficacy was not observed
inhibition of mechanical allodynia, time course 2-8 hrs ([9]; 10 mg/kg, p.o., 2-8 hrs post-administration): significant inhibition of mechanical allodynia at all time points tested
minimum effective dose (MED), inhibition of mechanical allodynia ([9]; p.o., 1-30 mg/kg, rats, 4 hr post-dosing): 3 mg/kg
inhibition of pain responses at 10 and 30 mg/kg ([9]; p.o., 10 and 30 mg/kg, versus naproxen 10 mg/kg p.o.): equivalent, if not greater degree than the nonsteroidal anti-inflammatory drug naproxen
kinact/KI [10]: 3900 ± 780 M⁻¹ s⁻¹

Cc1c(C(=O)NN2CCCCC2)nn(-c2ccc(Cl)cc2Cl)c1-c1ccc(Cl)cc1 [SR141716, reference compound]
effect on mechanical allodynia in rats not treated with PF-3845 [9]: neither the CB1 nor CB2 antagonist displayed significant effects

NC(=O)c1cccc(-c2cccc(OC(=O)NC3CCCCC3)c2)c1 [URB597, cyclohexyl carbamic acid 3′-carbamoyl-biphenyl-3-yl ester, reference compound]
time by which AEA levels return to near-baseline ([2]; 10 mg/kg, i.p., mice, brain): up to 7 hrs
inhibition of other FP-reactive serine hydrolases in brain ([6]; 10 mg/kg, i.p., mice): none of the other FP-reactive serine hydrolases in this tissue were inhibited
brain FAAH activity at 24 hr ([6]; 10 mg/kg, i.p., mice, 24 hr): nearly wild type levels of brain FAAH activity
inactivation of FAAH in the brain ([6]; 10 mg/kg, i.p., mice): rapid and complete inactivation of FAAH in the brain
blockade of FP-labeling of additional liver serine hydrolases [11]: blocked FP-labeling of several additional liver serine hydrolases

SR144528 [reference compound]
effect on mechanical allodynia in rats not treated with PF-3845 [9]: neither the CB1 nor CB2 antagonist displayed significant effects
